Shown are actives, neighbours in structure and some others; about 3.5% of the full set was active somewhere.
RGS4 act: RGS4 potentiators or activators, primary screen, cell-based, HEK293 M3R inducible RGS4, calcium flux. 0.92% of 310,000 active. B-score at 10 µM. carbachol calcium flux Fluo4; active compounds read low. AID 463111, 2010;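 active = B-score of the integrated calcium signal more than 4 SD below the library mean, with starting fluorescence not abnormally high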;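 note: negative B-score means reduced calcium response which marks RGS4 activation or potentiation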
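Reagent: ECmax carbachol challenge; Test system: M3R-expressing HEK293 line, RGS4 induced by doxycycline; Schedule: overnight RGS4 induction, 30 min dye load 37 °C, 20 min compound RT; Detection: calcium dye Fluo4 fluorescence; Read-out: Agonist-evoked peak-minus-minimum fluorescence over baseline, integrated ratio, B score.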
MrgX1 agonist: agonists of human MrgX1 receptor, primary screen, HEK293 cells, Fluo-4 calcium flux; 0.44% of 310,000 active; B-score at 10 µM; Fluo-4 calcium fluorescence, agonist mode; active compounds read high; AID 588627, 2011;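 active = calcium response B-score plate-corrected fluorescence ratio at least 3 library SD, with starting fluorescence B-score inside 5 SD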
Target sequence (Q96LB2 whole entry, looked up): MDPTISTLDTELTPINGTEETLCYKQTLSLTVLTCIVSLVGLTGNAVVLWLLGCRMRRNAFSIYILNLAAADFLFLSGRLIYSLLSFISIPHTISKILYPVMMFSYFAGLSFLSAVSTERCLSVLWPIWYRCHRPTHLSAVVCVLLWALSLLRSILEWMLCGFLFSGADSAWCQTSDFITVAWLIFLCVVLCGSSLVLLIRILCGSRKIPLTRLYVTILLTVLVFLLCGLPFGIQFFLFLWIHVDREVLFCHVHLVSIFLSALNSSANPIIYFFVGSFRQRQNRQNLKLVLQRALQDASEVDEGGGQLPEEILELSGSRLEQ
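times = overnight plating, then 30 min 37 °C plus 30 min room-temperature dye loading | assay system = stable human MrgX1 HEK293 cell line | input = fifteen thousand cells per well | signal = kinetic calcium dye fluorescence, Fluo-4 NW | dosing = compound delivered in addition one of three | read-out = B-scored fluorescence response ratio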
MrgX1 antagonist: antagonists of human MrgX1 receptor, primary screen, HEK293 cells, Fluo-4 calcium flux; BAM8-22 antagonism; active compounds read low; B-score at 10 µM; 1.3% of 310,000 active; AID 588676, 2011;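 active = calcium-response B-score plate-corrected more than 3 library SD below zero, starting fluorescence within 5 deviations, no agonist response on first addition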;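 note: peak minus trough fluorescence over baseline after final BAM8-22 challenge near maximal dose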
RGS4 inh: RGS4 inhibitors, primary screen, cell-based, HEK293 M3R inducible RGS4, calcium flux. Fluo-4 calcium flux; active compounds read high; triggered by carbachol at its EC20. B-score at 10 µM. 0.45% of 310,000 active. Regulator of G-protein signaling 4 (Homo sapiens), P49798. AID 463165, 2010;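 active = B-score, a plate-corrected calcium signal, over three deviations above library mean, with baseline fluorescence within five deviations of library mean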;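 note: RGS4 expression induced by doxycycline in cells with stable M3 receptor; B-score is computed from the integrated fluorescence ratio over baseline after carbachol; higher B-score means a larger calcium signal and so more RGS4 inhibition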
Target sequence (P49798 whole entry, looked up): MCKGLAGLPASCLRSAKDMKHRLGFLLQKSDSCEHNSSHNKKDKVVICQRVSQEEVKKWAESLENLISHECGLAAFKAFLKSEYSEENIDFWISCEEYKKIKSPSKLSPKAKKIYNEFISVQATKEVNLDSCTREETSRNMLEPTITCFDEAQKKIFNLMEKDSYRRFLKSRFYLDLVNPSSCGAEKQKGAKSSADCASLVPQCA
MrgX1 allo act: positive allosteric modulators of MrgX1, primary screen, HEK293 cells, Fluo-4 calcium flux; B-score at 10 µM; Mas-related G-protein coupled receptor member X1 (Homo sapiens), Q96LB2; 0.63% of 310,000 active; AID 588675, 2011; FDSS; active compounds read high;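 active = plate-corrected calcium response at least 3 library SD above typical, normal starting fluorescence, not activating the receptor alone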;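 note: compound read alongside a low EC10 to EC30 dose of BAM8-22 agonist; peak minus trough fluorescence over baseline measured at the second addition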
* = called active by the depositor; i = inactive; . = no result given; ! = a repeat was not active.

SMILES | RGS4 act | MrgX1 agonist | MrgX1 antagonist | RGS4 inh | MrgX1 allo act
COc1cc(/C=C2\SC(=S)N(NC(=O)c3ccc(O)cc3)C2=O)ccc1O | i | i | i | i | i
Cn1cccc1-c1cc(C(=O)N/N=C/C=C/c2ccccc2)[nH]n1 | i | i | -5.8* | i | i
COc1ccc(CN2CCC(CO)(Cc3ccccc3C(F)(F)F)CC2)c(F)c1 | -7.1* | i | i | i | i
O=C(NC(=S)Nc1ccccc1N1CCCC1)c1cccs1 | i | i | i | i | i
Cc1ccc2c(c1)N(C)/C(=C/c1cccc[n+]1CCO)S2 | -7.3* | i | i | i | i
Cc1ccc(CNc2ccc3c(c2)OCO3)cc1 | i | 29* | i | i | i
COc1cc(/C=C2\C(=N)N3N=CSC3=NC2=O)ccc1OS(=O)(=O)c1ccccc1[N+](=O)[O-] | i | 39* | i | i | i
C=CCn1c(SCCCC)nc(O)cc1=O | i | i | i | i | 10*!
COc1cc(O)c(C(C)=O)c(CC(=O)O)c1 | i | i | i | i | i
CN(C)c1cc[n+](CC(=O)N2c3ccccc3Sc3ccccc32)cc1 | -8.1* | i | i | i | i
CN(Cc1cnccn1)Cc1ccccc1OCC(O)CN1CCc2ccccc2C1 (stereo not drawn) | i | i | i | i | i
O=C(CCNC(=O)c1ccc(Br)cc1)NNC(=O)C1COc2ccccc2O1 (stereo not drawn) | i | i | i | i | i
COc1ccc(Nc2nnc(SC(C(=O)Nc3ccc(OC)c(Cl)c3)c3ccccc3)s2)cc1 (stereo not drawn) | i | i | i | i | 16*
c1cncc(-c2nc(NCCCn3ccnc3)c3ccccc3n2)c1 | -7* | i | i | i | i
COc1ccc2[nH]c3c(NCCCOC(C)C)ncnc3c2c1 | -7.4* | i | i | i | i
COc1cc(C(=O)NC(=S)NNC(=O)c2ccc3c(c2)OCO3)cc(OC)c1OC | i | 60* | i | i | i
O=C(Nc1cccc2cccnc12)c1ccccc1Br | i | i | i | i | i
Cc1c(CCC(=O)O)c(=O)oc2c(C)c3occ(-c4ccc(Cl)cc4)c3cc12 | i | i | i | i | 6.6*
C(=N\Nc1ccccc1)/c1nc2ccccc2s1 | i | i | i | i | i
COCCN1C(=O)N[C@@H](c2cccc(C(F)(F)F)c2)[C@H](C(=O)OC)[C@H]1C | i | i | i | i | i
CCc1ccc(S(=O)(=O)/N=C2/C=C(Sc3ncn[nH]3)C(=O)c3ccccc32)cc1 | . | i | i | . | 7*
COCCCNC(=O)c1cccn2c(=O)c3cc4ccccc4cc3nc12 | i | i | -8.5* | i | i
CCc1ccc2oc(=O)cc(CN3CCOCC3)c2c1 | i | i | i | i | i
Nc1ncc(Br)cc1S(=O)(=O)Nc1ccccc1F | i | i | i | i | i
CC1(C)CC(=O)c2c(Cc3ccccc3)n[nH]c2C1 | i | i | i | i | i
SMILES | RGS4 act | MrgX1 agonist | MrgX1 antagonist | RGS4 inh | MrgX1 allo act
CCCCN(C)CCCNC(=O)/C=C1\Sc2ccccc2NC1=O | i | i | i | i | i
CCOC(=O)C(=Cc1c[nH]c2ccc(S(=O)(=O)N(C)C)cc12)C(=O)OCC | i | i | i | i | 6.7*
C(=N\n1cnnc1)/c1ccccn1 | i | i | i | i | i
Cc1ccc(CNc2nc(C)cs2)cc1 | i | i | i | i | i
OC1CCC(Nc2ncnc3sccc23)CC1 (stereo not drawn) | i | i | i | i | i
Cc1ccsc1/C=C/c1ccc2cccc(O)c2n1 | i | i | -5* | i | i
COCCN(Cc1ccccc1)C(=O)c1cc(-c2ccc(OC)c(OC)c2)nc2ccccc12 | -8.7* | i | i | i | i
Cc1ccc(-c2cc(C(=O)N(C)CC(=O)Nc3ccccc3Br)c3ccccc3n2)o1 | i | i | i | i | i
CCOC1=C/C(=C/c2c(N)n3nc(CC(=O)N4CCCC4)sc3nc2=O)C=CC1=O | i | 31* | i | i | i
COc1cc(/C=C/C(=O)NC(=O)c2ccccc2O)ccc1O | i | i | i | i | 12*
CCCCCCCCNC(C)C(O)c1ccc(SC(C)C)cc1 (stereo not drawn) | -7* | i | i | i | i
CCOC(=O)C1CCN(CC(O)COC(CC)c2ccccc2)CC1 (stereo not drawn) | i | i | i | i | i
O=C(/C=C/c1ccc(Cl)cc1)N1CCN(c2ccc(Cl)cc2[N+](=O)[O-])CC1 | i | i | i | i | i
CCOC(=O)C1CCN(C(=O)c2cc(C(C)(C)C)nn2Cc2ccccc2)CC1 | i | i | i | i | i
CCOC(=O)C(Cc1cc(C(C)=O)ccc1OC(C)C)C(=O)OCC | i | i | i | i | i
CC(=O)Oc1cccc(N2C(=O)c3cccc4c([N+](=O)[O-])ccc(c34)C2=O)c1 | i | i | -8.4* | i | i
Cn1cc(Cl)c(C(=O)NC2CCCCCC2)n1 | i | i | i | i | i
O=[N+]([O-])c1ccc(S(=O)(=O)CC2CSc3nc4ccccc4n32)cc1 (stereo not drawn) | i | i | -5* | i | i
O=C1CSC(c2ccccn2)N1c1ccc(C(F)(F)F)cc1 (stereo not drawn) | i | i | i | i | i
COc1ccc(Cl)cc1C(=O)Nc1ccc(CN2CCCCC2)cc1 | i | i | i | i | i
COc1ccc(-c2[nH]ncc2-c2csc(C)n2)c(O)c1 | i | i | i | i | i
O=C(N/N=C/c1ccc(Cl)c([N+](=O)[O-])c1)c1cnccn1 | i | i | -4.7* | i | i

Source: PubChem (Johns Hopkins Ion Channel Center)
